Source: ChEMBL document CHEMBL5131563, “Accelerated Identification of Cell Active KRAS Inhibitory Macrocyclic Peptides using Mixture Libraries and Automated Ligand Identification System (ALIS) Technology” (J Med Chem, 2022)
*1 amine or outer side, *2 acyl side, *3 side chain or, on linkers, in order; H or OH if unused. Where a SMILES comes first, the peptide text is derived from it. Bridges are numbered along the chain shown (N, C = ends). [ ]: non-standard residue; d: D form. Phe(3,4,5-F3) = N[C@@H](Cc1cc(F)c(F)c(F)c1)C(=O)O; Pro(trans-3-OAllyl) = C=CCO[C@H]1CCN[C@@H]1C(=O)O; X2 = O=C([C@@H]1[C@H]2CC[C@H](C2)N1[*:1])[*:2]; Pro(3R-Ph) = O=C(O)[C@H]1NCC[C@@H]1c1ccccc1; Ala(4-thiazolyl) = N[C@@H](Cc1cscn1)C(=O)O; Bip = N[C@@H](Cc1ccc(-c2ccccc2)cc1)C(=O)O; X5 = C[C@H]1CCN([*:1])[C@@H]1C(=O)[*:2]; hPhe = N[C@@H](CCc1ccccc1)C(=O)O; Abu(4-CN) = N#CCC[C@H](N)C(=O)O; Aad = N[C@@H](CCCC(=O)O)C(=O)O; Cha = N[C@@H](CC1CCCCC1)C(=O)O; Ahp(2) = CCCCC[C@H](N)C(=O)O; Cba = N[C@@H](CC1CCC1)C(=O)O; hLeu = CC(C)CC[C@H](N)C(=O)O; Nle = CCCC[C@H](N)C(=O)O; Nva = CCC[C@H](N)C(=O)O

Experiments:
[1] = Stability in human HeLa cell homogenate assessed as half life by LC-MS/MS analysis; type: ADME, cell-based
Outline: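 HeLa cells suspended at 1 × 10^6 cells/mL, probe-sonicated on ice until homogeneous, stored frozen at –20 °C. Peptides incubated with homogenate (1 × 10^6 cells/mL equivalent); peptide loss over time quantified by LC-MS/MS to derive t1/2.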

GTPase KRas = GTPase KRas (Homo sapiens, UniProt P01116, G12D); assay: Inhibition of recombinant biotinylated KRAS G12D mutant (unknown origin) assessed as inhibition of SOS-catalyzed nucleotide exchange preincubated for 60 mins followed by addition of human SOS protein and unlabeled GTP and measured after 60 mins by TR-FRET analysis
Chain of GTPase KRas (P01116 whole entry G12D): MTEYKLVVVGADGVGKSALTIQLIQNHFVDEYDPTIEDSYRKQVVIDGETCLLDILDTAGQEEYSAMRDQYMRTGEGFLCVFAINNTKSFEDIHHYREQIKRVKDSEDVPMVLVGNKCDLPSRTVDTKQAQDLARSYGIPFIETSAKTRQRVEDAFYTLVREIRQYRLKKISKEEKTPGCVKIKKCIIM
Outline: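 Biotinylated KRAS G12D was treated in EDTA buffer (1 h, RT), then loaded at 90 nM with 900 nM Bodipy-GDP and 15 nM Tb-streptavidin in Mg2+ buffer, HEPES pH 7.5 (6 h, RT). It was used at 1.5 nM assay solution with a 10-point, 3-fold DMSO compound series for 60 min at RT. A solution of 120 nM human SOS plus GTP was added for 60 min. The read-out was TR-FRET at 520/495 nm, normalized to DMSO and saturating-inhibitor controls, with a 4-parameter fit.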

Structure (SMILES)	half-life [1] [min]	IC50 (GTPase KRas) [nM]
CC[C@H](C)[C@@H]1NC(=O)[C@H](CC2CCCCC2)NC(=O)[C@H](CC(C)C)NC(=O)[C@@H]2CCCN2C(=O)[C@@H](NC(=O)[C@H](CCCNC(=N)N)NC(=O)[C@H](CCCNC(=N)N)NC(C)=O)CSSC[C@@H](C(=O)N[C@@H](CCCNC(=N)N)C(=O)N[C@@H](CCCNC(=N)N)C(N)=O)NC(=O)[C@H](C(C)C)NC(=O)[C@@H]2CCCN2C(=O)[C@H](CC(=O)O)NC(=O)[C@H](Cc2ccc(O)cc2)NC(=O)[C@H](CO)NC1=O (Ac-RRCPL[Cha]ISYDPVCRR-NH2; disulfide 3-13)	21	161
CC[C@H](C)[C@@H]1NC(=O)[C@H](Cc2ccc(-c3ccccc3)cc2)NC(=O)[C@H](CC(C)C)NC(=O)[C@@H]2CCCN2C(=O)[C@@H](NC(=O)[C@H](CCCNC(=N)N)NC(=O)[C@H](CCCNC(=N)N)NC(C)=O)CSSC[C@@H](C(=O)N[C@@H](CCCNC(=N)N)C(=O)N[C@@H](CCCNC(=N)N)C(N)=O)NC(=O)[C@H](C(C)C)NC(=O)[C@@H]2CCCN2C(=O)[C@H](CC(=O)O)NC(=O)[C@H](Cc2ccc(O)cc2)NC(=O)[C@H](CO)NC1=O (Ac-RRCPL[Bip]ISYDPVCRR-NH2; disulfide 3-13)	55	7
CC[C@H](C)[C@@H]1NC(=O)[C@H](Cc2ccc(-c3ccccc3)cc2)NC(=O)[C@H](CC(C)C)NC(=O)[C@@H]2CCCN2C(=O)[C@@H](NC(=O)[C@H](CCCNC(=N)N)NC(=O)[C@H](CCCNC(=N)N)NC(C)=O)CSSC[C@@H](C(=O)N[C@@H](CCCNC(=N)N)C(=O)N[C@@H](CCCNC(=N)N)C(N)=O)NC(=O)[C@H](CCCC(=O)O)NC(=O)[C@@H]2[C@@H](C)CCN2C(=O)[C@H](CC(=O)O)NC(=O)[C@H](Cc2ccc(O)cc2)NC(=O)[C@H](CO)NC1=O (Ac-RRCPL[Bip]ISYD[X5][Aad]CRR-NH2; disulfide 3-13)	–	43
CC[C@H](C)[C@@H]1NC(=O)[C@H](Cc2ccc(-c3ccccc3)cc2)NC(=O)[C@H](CC(C)C)NC(=O)[C@@H]2[C@H]3CC[C@H](C3)N2C(=O)[C@@H](NC(=O)[C@H](CCCNC(=N)N)NC(=O)[C@H](CCCNC(=N)N)NC(C)=O)CSSC[C@@H](C(=O)N[C@@H](CCCNC(=N)N)C(=O)N[C@@H](CCCNC(=N)N)C(N)=O)NC(=O)[C@H](C(C)C)NC(=O)[C@@H]2CCCN2C(=O)[C@H](CC(=O)O)NC(=O)[C@H](Cc2ccc(O)cc2)NC(=O)[C@H](CO)NC1=O (Ac-RRC[X2]L[Bip]ISYDPVCRR-NH2; disulfide 3-13)	–	201
CC[C@H](C)[C@@H]1NC(=O)[C@H](Cc2ccc(O)cc2)NC(=O)[C@H](CC(C)C)NC(=O)[C@@H]2CCCN2C(=O)[C@@H](NC(=O)[C@H](CCCNC(=N)N)NC(=O)[C@H](CCCNC(=N)N)NC(C)=O)CSSC[C@@H](C(=O)N[C@@H](CCCNC(=N)N)C(=O)N[C@@H](CCCNC(=N)N)C(N)=O)NC(=O)[C@H](C(C)C)NC(=O)[C@@H]2CCCN2C(=O)[C@H](CC(=O)O)NC(=O)[C@H](Cc2cc(F)c(F)c(F)c2)NC(=O)[C@H](CO)NC1=O	18	193
CCCC[C@@H]1NC(=O)[C@H]([C@@H](C)CC)NC(=O)[C@H](Cc2ccc(O)cc2)NC(=O)[C@H](CC(C)C)NC(=O)[C@@H]2CCCN2C(=O)[C@@H](NC(=O)[C@H](CCCNC(=N)N)NC(=O)[C@H](CCCNC(=N)N)NC(C)=O)CSSC[C@@H](C(=O)N[C@@H](CCCNC(=N)N)C(=O)N[C@@H](CCCNC(=N)N)C(N)=O)NC(=O)[C@H](C(C)C)NC(=O)[C@@H]2CCCN2C(=O)[C@H](CC(=O)O)NC(=O)[C@H](CC2CCCCC2)NC1=O (Ac-RRCPLYI[Nle][Cha]DPVCRR-NH2; disulfide 3-13)	26	> 11100
CCC[C@@H]1NC(=O)[C@H](CCc2ccccc2)NC(=O)[C@H](CC(C)C)NC(=O)[C@@H]2CCCN2C(=O)[C@@H](NC(=O)[C@H](CCCNC(=N)N)NC(=O)[C@H](CCCNC(=N)N)NC(C)=O)CSSC[C@@H](C(=O)N[C@@H](CCCNC(=N)N)C(=O)N[C@@H](CCCNC(=N)N)C(N)=O)NC(=O)[C@H](C(C)C)NC(=O)[C@@H]2CCCN2C(=O)[C@H](CC(=O)O)NC(=O)[C@H](Cc2ccc(O)cc2)NC(=O)[C@H](CO)NC1=O (Ac-RRCPL[hPhe][Nva]SYDPVCRR-NH2; disulfide 3-13)	15	> 11100
CC(=O)N[C@@H](CCCNC(=N)N)C(=O)N[C@@H](CCCNC(=N)N)C(=O)N[C@H]1CSSC[C@@H](C(=O)N[C@@H](CCCNC(=N)N)C(=O)N[C@@H](CCCNC(=N)N)C(N)=O)NC(=O)[C@H](C(C)C)NC(=O)[C@@H]2CCCN2C(=O)[C@H](CC(=O)O)NC(=O)[C@H](Cc2ccc(O)cc2)NC(=O)[C@H](CO)NC(=O)[C@H](CCC(C)C)NC(=O)[C@H](CC2CCCCC2)NC(=O)[C@H](CC(C)C)NC(=O)[C@@H]2CCCN2C1=O (Ac-RRCPL[Cha][hLeu]SYDPVCRR-NH2; disulfide 3-13)	25	> 11100
CC[C@H](C)[C@@H]1NC(=O)[C@H](CCc2ccccc2)NC(=O)[C@H](CC(C)C)NC(=O)[C@@H]2CCCN2C(=O)[C@@H](NC(=O)[C@H](CCCNC(=N)N)NC(=O)[C@H](CCCNC(=N)N)NC(C)=O)CSSC[C@@H](C(=O)N[C@@H](CCCNC(=N)N)C(=O)N[C@@H](CCCNC(=N)N)C(N)=O)NC(=O)[C@H](C(C)C)NC(=O)[C@@H]2CCCN2C(=O)[C@H](CC(=O)O)NC(=O)[C@H](Cc2ccc(O)cc2)NC(=O)[C@H](CO)NC1=O (Ac-RRCPL[hPhe]ISYDPVCRR-NH2; disulfide 3-13)	37	1390
CCC[C@@H]1NC(=O)[C@H](CC2CCCCC2)NC(=O)[C@H](CC(C)C)NC(=O)[C@@H]2CCCN2C(=O)[C@@H](NC(=O)[C@H](CCCNC(=N)N)NC(=O)[C@H](CCCNC(=N)N)NC(C)=O)CSSC[C@@H](C(=O)N[C@@H](CCCNC(=N)N)C(=O)N[C@@H](CCCNC(=N)N)C(N)=O)NC(=O)[C@H](C(C)C)NC(=O)[C@@H]2CCCN2C(=O)[C@H](CC(=O)O)NC(=O)[C@H](Cc2ccc(O)cc2)NC(=O)[C@H](CO)NC1=O (Ac-RRCPL[Cha][Nva]SYDPVCRR-NH2; disulfide 3-13)	27	> 11100
CC[C@H](C)[C@@H]1NC(=O)[C@H](Cc2ccc(-c3ccccc3)cc2)NC(=O)[C@H](CC(C)C)NC(=O)[C@@H]2CCCN2C(=O)[C@@H](NC(=O)[C@H](CCCNC(=N)N)NC(=O)[C@H](CCCNC(=N)N)NC(C)=O)CSSC[C@@H](C(=O)N[C@@H](CCCNC(=N)N)C(=O)N[C@@H](CCCNC(=N)N)C(N)=O)NC(=O)[C@H](CCC#N)NC(=O)[C@@H]2CCCN2C(=O)[C@H](CC(=O)O)NC(=O)[C@H](Cc2ccc(O)cc2)NC(=O)[C@H](CO)NC1=O (Ac-RRCPL[Bip]ISYDP[Abu(4-CN)]CRR-NH2; disulfide 3-13)	–	24
CCCCC[C@@H]1NC(=O)[C@@H]2CCCN2C(=O)[C@H](CC(=O)O)NC(=O)[C@H](Cc2ccc(O)cc2)NC(=O)[C@H](CO)NC(=O)[C@H]([C@@H](C)CC)NC(=O)[C@H](Cc2ccc(-c3ccccc3)cc2)NC(=O)[C@H](CC(C)C)NC(=O)[C@@H]2CCCN2C(=O)[C@@H](NC(=O)[C@H](CCCNC(=N)N)NC(=O)[C@H](CCCNC(=N)N)NC(C)=O)CSSC[C@@H](C(=O)N[C@@H](CCCNC(=N)N)C(=O)N[C@@H](CCCNC(=N)N)C(N)=O)NC1=O (Ac-RRCPL[Bip]ISYDP[Ahp(2)]CRR-NH2; disulfide 3-13)	–	5
CC[C@H](C)[C@@H]1NC(=O)[C@H](Cc2ccc(-c3ccccc3)cc2)NC(=O)[C@H](CC(C)C)NC(=O)[C@@H]2[C@@H](c3ccccc3)CCN2C(=O)[C@@H](NC(=O)[C@H](CCCNC(=N)N)NC(=O)[C@H](CCCNC(=N)N)NC(C)=O)CSSC[C@@H](C(=O)N[C@@H](CCCNC(=N)N)C(=O)N[C@@H](CCCNC(=N)N)C(N)=O)NC(=O)[C@H](C(C)C)NC(=O)[C@@H]2CCCN2C(=O)[C@H](CC(=O)O)NC(=O)[C@H](Cc2ccc(O)cc2)NC(=O)[C@H](CO)NC1=O (Ac-RRC[Pro(3R-Ph)]L[Bip]ISYDPVCRR-NH2; disulfide 3-13)	–	1
CC[C@H](C)[C@@H]1NC(=O)[C@H](Cc2ccc(O)cc2)NC(=O)[C@H](CC(C)C)NC(=O)[C@@H]2CCCN2C(=O)[C@@H](NC(=O)[C@H](CCCNC(=N)N)NC(=O)[C@H](CCCNC(=N)N)NC(C)=O)CSSC[C@@H](C(=O)N[C@@H](CCCNC(=N)N)C(=O)N[C@@H](CCCNC(=N)N)C(N)=O)NC(=O)[C@H](C(C)C)NC(=O)[C@@H]2CCCN2C(=O)[C@H](CC(=O)O)NC(=O)[C@H](Cc2cc(F)c(F)c(F)c2)NC(=O)[C@H](Cc2cscn2)NC1=O (Ac-RRCPLYI[Ala(4-thiazolyl)][Phe(3,4,5-F3)]DPVCRR-NH2; disulfide 3-13)	–	> 11100
CC[C@H](C)[C@@H]1NC(=O)[C@H](Cc2ccc(-c3ccccc3)cc2)NC(=O)[C@H](CC2CCC2)NC(=O)[C@@H]2[C@@H](c3ccccc3)CCN2C(=O)[C@@H](NC(=O)[C@H](CCCNC(=N)N)NC(=O)[C@H](CCCNC(=N)N)NC(C)=O)CSSC[C@@H](C(=O)N[C@@H](CCCNC(=N)N)C(=O)N[C@@H](CCCNC(=N)N)C(N)=O)NC(=O)[C@H](C(C)C)NC(=O)[C@@H]2CCCN2C(=O)[C@H](CC(=O)O)NC(=O)[C@H](Cc2ccc(O)cc2)NC(=O)[C@H](CO)NC1=O (Ac-RRC[Pro(3R-Ph)][Cba][Bip]ISYDPVCRR-NH2; disulfide 3-13)	–	7
C=CCO[C@H]1CCN2C(=O)[C@@H](NC(=O)[C@H](CCCNC(=N)N)NC(=O)[C@H](CCCNC(=N)N)NC(C)=O)CSSC[C@@H](C(=O)N[C@@H](CCCNC(=N)N)C(=O)N[C@@H](CCCNC(=N)N)C(N)=O)NC(=O)[C@H](C(C)C)NC(=O)[C@@H]3CCCN3C(=O)[C@H](CC(=O)O)NC(=O)[C@H](Cc3ccc(O)cc3)NC(=O)[C@H](CO)NC(=O)[C@H]([C@@H](C)CC)NC(=O)[C@H](Cc3ccc(-c4ccccc4)cc3)NC(=O)[C@H](CC3CCC3)NC(=O)[C@H]12 (Ac-RRC[Pro(trans-3-OAllyl)][Cba][Bip]ISYDPVCRR-NH2; disulfide 3-13)	–	2
